Measurements: ChEMBL document CHEMBL3393009 (J Med Chem, 2015)
Calls of active or inactive are those of the source. The calls are words filed in the database; no cut-off is given here.

Key:
[1] = Oral bioavailability in non-human primate at 5 mg/kg; format: ADME, organism-based; conditions: monkey, in vivo
[2] = Tmax in rat at 5 mg/kg, po; format: ADME, organism-based; design: dose 5 mg/kg, route oral; conditions: in vivo
[3] = Drug coverage index, ratio fCmax in Wistar Han rat at 6 mg/kg, po bid for 14 days to IC50 for LRRK2 […] phosphorylation in Wistar Han rat brain at 6 to 60 mg/kg, po bid for 14 days; format: ADME, organism-based; conditions: in vivo, 336 h
In short: (§1)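 Wistar Han rats (200–300 g, 8–11 weeks old) were dosed by oral gavage twice daily for 14 days. Vehicle was 10% propylene glycol/20% PEG400/70% 9.5% methocellulose.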

[4] = Half life in rat at 5 mg/kg, po; format: ADME, organism-based; design: dose 5 mg/kg, route oral; conditions: in vivo
[5] = Half life in non-human primate at 5 mg/kg, po; format: ADME, organism-based; design: dose 5 mg/kg, route oral; conditions: monkey, in vivo
[6] = Cmax in rat at 5 mg/kg, po; format: ADME, organism-based; design: dose 5 mg/kg, route oral; conditions: in vivo
[7] = system: Rattus norvegicus; test: Drug coverage index, ratio fAUC in Wistar Han rat at 60 mg/kg, po bid for 14 days to IC50 for LRRK2 […] phosphorylation in Wistar Han rat brain at 6 to 60 mg/kg, po bid for 14 days; format: ADME, organism-based; conditions: in vivo, 336 h; in short: as §1
[8] = Clearance in rat liver microsomes; format: ADME; conditions: read-out: CLH
[9] = Oral bioavailability in dog at 5 mg/kg; format: ADME, organism-based, Canis lupus familiaris; conditions: in vivo
[10] = molecular target: Leucine-rich repeat serine/threonine-protein kinase 2 (Homo sapiens, UniProt Q5S007); test: Inhibition of LRRK2 in human PBMCs by ActivX KiNativ method
[11] = system: Rattus norvegicus; test: Drug coverage index, ratio fAUC in Wistar Han rat at 20 mg/kg, po bid for 14 days to IC50 for LRRK2 […] phosphorylation in Wistar Han rat brain at 6 to 60 mg/kg, po bid for 14 days; format: ADME, organism-based; conditions: in vivo, 336 h; in short: as §1
[12] = molecular target: Serine/threonine-protein kinase 26 (Homo sapiens, UniProt Q9P289); test: Inhibition of human recombinant MST4 using Ser/Thr peptide 7 substrate after 60 mins by Z-Lyte assay
In short: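 Z-Lyte FRET assay, final 2 μM Ser/Thr peptide 7, 75 μM ATP, 18 nM kinase. Buffer 50 mM HEPES (pH 7.0 for MST2, 7.5 for MST4), 10 mM MgCl2, 1 mM EGTA, 0.01% Brij-35. Stopped at 45 min (MST2) or 60 min (MST4). Excitation 400 nm, emission 445/520 ratio converted to percent phosphorylation for IC50.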

[13] = Oral bioavailability in rat at 5 mg/kg; format: ADME, organism-based; conditions: in vivo
[14] = Drug coverage index, ratio of average concentration ( 0 to 24 hrs) in Wistar Han rat at 6 to 60 mg/kg, po bid for 14 days to IC50 for LRRK2 […] phosphorylation in Wistar Han rat brain at 6 to 60 mg/kg, po bid for 14 days; format: ADME, organism-based; conditions: in vivo; in short: as §1
[15] = system: Mus musculus; test: Inhibition of wild type LRRK2 […] phosphorylation in BAC-transgenic C57BL/6J mouse brain at 3 to 100 mg/kg, sc measured after 90 mins post dose; format: functional; conditions: dose mg/kg 3-100; route subcutaneous
In short: (§2)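 Mice given compound subcutaneously in 10% NMP/20% SBECD vehicle: four-month-old C57BL/6J (wild type) or seven-month-old LRRK2 BAC-Tg G2019S. Tissues collected 90 min after dose. pS935, and pS1292 (custom antibody) in transgenic brain, read by Western blot of brain/kidney lysates against vehicle controls. Mean ± SEM.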

[16] = system: Rattus norvegicus; test: Inhibition of LRRK2 […] phosphorylation in Wistar Han rat brain at 6 to 60 mg/kg, po bid for 14 days; format: functional; conditions: dose mg/kg 6-60
[17] = system: Mus musculus; test: Inhibition of wild type LRRK2 […] phosphorylation in BAC-transgenic C57BL/6J mouse kidney at 3 to 100 mg/kg, sc measured after 90 mins post dose; format: functional; conditions: dose mg/kg 3-100; route subcutaneous; in short: as §2
[18] = system: Mus musculus; test: Effect on total LRRK2 protein level in BAC-transgenic C57BL/6J mouse kidney at 3 to 100 mg/kg, sc measured after 90 mins post dose; format: ADME, organism-based; design: dose 3-100 mg/kg, route subcutaneous; conditions: in vivo, 1.5 h
[19] = system: Canis familiaris; test: Volume of distribution at steady state in dog at 5 mg/kg, po; format: ADME, organism-based, Canis lupus familiaris; design: dose 5 mg/kg, route oral; conditions: in vivo
[20] = Volume of distribution at steady state in non-human primate at 5 mg/kg, po; format: ADME, organism-based; design: dose 5 mg/kg, route oral; conditions: monkey, in vivo
[21] = Apparent permeability from apical to basolateral side by cell based assay; format: physicochemical; conditions: not told
[22] = system: Rattus norvegicus; test: Toxicity in Wistar Han rat assessed as changes in urinary biomarkers at 6 to 60 mg/kg, po bid for 14 days; format: organism-based, Urine; design: dose 6-60 mg/kg, route oral; conditions: in vivo, 336 h
In short: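 Wistar Han rats (200–300 g, 8–11 weeks) dosed by oral gavage twice daily for 14 days. Vehicle: 10% propylene glycol/20% PEG400/70% methylcellulose solution. RBC parameters, electrolytes, food consumption, body weight, clinical chemistry and urinary biomarkers recorded.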

[23] = system: Mus musculus; test: Effect on total LRRK2 protein level in BAC-transgenic C57BL/6J mouse brain at 3 to 100 mg/kg, sc measured after 90 mins post dose; format: ADME, organism-based; design: dose 3-100 mg/kg, route subcutaneous; conditions: in vivo, 1.5 h
[24] = system: Rattus norvegicus; test: Volume of distribution at steady state in rat at 5 mg/kg, po; format: ADME, organism-based; design: dose 5 mg/kg, route oral; conditions: in vivo
[25] = AUC in non-human primate at 5 mg/kg, po; format: ADME, organism-based; design: dose 5 mg/kg, route oral; conditions: monkey, plasma
[26] = system: Rattus norvegicus; test: fCmax in Wistar Han rat at 20 mg/kg, po bid for 14 days; format: ADME, organism-based; design: dose 20 mg/kg, route oral; conditions: in vivo, 336 h
[27] = molecular target: Tyrosine-protein kinase JAK1 (Homo sapiens, UniProt P23458); test: Inhibition of JAK1 (JH1 domain-catalytic) (unknown origin) at 1 uM
Sequence of Tyrosine-protein kinase JAK1 (P23458 whole entry, the tested form may be a part): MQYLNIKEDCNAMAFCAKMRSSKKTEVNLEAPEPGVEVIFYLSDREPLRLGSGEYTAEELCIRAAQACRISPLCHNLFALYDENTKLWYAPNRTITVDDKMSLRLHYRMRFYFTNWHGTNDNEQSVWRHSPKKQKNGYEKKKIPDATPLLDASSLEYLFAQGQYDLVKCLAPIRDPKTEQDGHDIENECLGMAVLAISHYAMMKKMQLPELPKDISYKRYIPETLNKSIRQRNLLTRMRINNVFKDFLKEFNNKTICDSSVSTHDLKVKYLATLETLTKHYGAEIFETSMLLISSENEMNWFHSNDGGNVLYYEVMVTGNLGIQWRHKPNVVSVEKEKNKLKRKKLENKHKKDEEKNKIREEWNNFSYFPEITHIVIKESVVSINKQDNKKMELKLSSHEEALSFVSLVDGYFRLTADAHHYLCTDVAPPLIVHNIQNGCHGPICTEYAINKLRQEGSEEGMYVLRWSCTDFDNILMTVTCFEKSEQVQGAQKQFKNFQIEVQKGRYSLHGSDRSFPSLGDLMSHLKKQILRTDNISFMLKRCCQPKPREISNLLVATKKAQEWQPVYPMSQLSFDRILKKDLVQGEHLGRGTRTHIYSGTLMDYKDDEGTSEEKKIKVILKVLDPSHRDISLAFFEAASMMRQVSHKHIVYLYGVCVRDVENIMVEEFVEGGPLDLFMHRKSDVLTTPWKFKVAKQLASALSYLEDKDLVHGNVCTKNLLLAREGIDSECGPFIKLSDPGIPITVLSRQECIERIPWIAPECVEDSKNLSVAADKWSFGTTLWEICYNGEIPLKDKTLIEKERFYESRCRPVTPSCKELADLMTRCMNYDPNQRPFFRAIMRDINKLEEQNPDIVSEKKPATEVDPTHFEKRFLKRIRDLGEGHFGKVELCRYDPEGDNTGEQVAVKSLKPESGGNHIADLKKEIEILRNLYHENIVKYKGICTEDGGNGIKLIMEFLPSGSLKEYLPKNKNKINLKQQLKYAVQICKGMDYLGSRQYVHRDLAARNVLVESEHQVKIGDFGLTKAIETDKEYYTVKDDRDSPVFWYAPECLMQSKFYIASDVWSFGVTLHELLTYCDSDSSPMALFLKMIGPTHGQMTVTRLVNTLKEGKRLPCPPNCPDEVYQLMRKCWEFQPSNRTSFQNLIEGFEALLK

Sequence of Serine/threonine-protein kinase 26 (Q9P289 whole entry): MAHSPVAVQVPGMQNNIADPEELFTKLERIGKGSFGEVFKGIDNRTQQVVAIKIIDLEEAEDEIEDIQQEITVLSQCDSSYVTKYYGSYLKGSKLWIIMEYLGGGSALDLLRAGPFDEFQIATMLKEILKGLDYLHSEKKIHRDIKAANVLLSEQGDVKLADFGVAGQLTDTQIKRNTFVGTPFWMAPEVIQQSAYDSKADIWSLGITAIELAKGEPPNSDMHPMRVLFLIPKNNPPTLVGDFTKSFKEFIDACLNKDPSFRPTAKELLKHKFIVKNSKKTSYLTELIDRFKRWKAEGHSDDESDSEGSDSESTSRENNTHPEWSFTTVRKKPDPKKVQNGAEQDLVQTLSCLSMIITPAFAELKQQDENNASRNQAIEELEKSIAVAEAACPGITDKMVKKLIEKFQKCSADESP
Sequence of Leucine-rich repeat serine/threonine-protein kinase 2 (Q5S007 whole entry): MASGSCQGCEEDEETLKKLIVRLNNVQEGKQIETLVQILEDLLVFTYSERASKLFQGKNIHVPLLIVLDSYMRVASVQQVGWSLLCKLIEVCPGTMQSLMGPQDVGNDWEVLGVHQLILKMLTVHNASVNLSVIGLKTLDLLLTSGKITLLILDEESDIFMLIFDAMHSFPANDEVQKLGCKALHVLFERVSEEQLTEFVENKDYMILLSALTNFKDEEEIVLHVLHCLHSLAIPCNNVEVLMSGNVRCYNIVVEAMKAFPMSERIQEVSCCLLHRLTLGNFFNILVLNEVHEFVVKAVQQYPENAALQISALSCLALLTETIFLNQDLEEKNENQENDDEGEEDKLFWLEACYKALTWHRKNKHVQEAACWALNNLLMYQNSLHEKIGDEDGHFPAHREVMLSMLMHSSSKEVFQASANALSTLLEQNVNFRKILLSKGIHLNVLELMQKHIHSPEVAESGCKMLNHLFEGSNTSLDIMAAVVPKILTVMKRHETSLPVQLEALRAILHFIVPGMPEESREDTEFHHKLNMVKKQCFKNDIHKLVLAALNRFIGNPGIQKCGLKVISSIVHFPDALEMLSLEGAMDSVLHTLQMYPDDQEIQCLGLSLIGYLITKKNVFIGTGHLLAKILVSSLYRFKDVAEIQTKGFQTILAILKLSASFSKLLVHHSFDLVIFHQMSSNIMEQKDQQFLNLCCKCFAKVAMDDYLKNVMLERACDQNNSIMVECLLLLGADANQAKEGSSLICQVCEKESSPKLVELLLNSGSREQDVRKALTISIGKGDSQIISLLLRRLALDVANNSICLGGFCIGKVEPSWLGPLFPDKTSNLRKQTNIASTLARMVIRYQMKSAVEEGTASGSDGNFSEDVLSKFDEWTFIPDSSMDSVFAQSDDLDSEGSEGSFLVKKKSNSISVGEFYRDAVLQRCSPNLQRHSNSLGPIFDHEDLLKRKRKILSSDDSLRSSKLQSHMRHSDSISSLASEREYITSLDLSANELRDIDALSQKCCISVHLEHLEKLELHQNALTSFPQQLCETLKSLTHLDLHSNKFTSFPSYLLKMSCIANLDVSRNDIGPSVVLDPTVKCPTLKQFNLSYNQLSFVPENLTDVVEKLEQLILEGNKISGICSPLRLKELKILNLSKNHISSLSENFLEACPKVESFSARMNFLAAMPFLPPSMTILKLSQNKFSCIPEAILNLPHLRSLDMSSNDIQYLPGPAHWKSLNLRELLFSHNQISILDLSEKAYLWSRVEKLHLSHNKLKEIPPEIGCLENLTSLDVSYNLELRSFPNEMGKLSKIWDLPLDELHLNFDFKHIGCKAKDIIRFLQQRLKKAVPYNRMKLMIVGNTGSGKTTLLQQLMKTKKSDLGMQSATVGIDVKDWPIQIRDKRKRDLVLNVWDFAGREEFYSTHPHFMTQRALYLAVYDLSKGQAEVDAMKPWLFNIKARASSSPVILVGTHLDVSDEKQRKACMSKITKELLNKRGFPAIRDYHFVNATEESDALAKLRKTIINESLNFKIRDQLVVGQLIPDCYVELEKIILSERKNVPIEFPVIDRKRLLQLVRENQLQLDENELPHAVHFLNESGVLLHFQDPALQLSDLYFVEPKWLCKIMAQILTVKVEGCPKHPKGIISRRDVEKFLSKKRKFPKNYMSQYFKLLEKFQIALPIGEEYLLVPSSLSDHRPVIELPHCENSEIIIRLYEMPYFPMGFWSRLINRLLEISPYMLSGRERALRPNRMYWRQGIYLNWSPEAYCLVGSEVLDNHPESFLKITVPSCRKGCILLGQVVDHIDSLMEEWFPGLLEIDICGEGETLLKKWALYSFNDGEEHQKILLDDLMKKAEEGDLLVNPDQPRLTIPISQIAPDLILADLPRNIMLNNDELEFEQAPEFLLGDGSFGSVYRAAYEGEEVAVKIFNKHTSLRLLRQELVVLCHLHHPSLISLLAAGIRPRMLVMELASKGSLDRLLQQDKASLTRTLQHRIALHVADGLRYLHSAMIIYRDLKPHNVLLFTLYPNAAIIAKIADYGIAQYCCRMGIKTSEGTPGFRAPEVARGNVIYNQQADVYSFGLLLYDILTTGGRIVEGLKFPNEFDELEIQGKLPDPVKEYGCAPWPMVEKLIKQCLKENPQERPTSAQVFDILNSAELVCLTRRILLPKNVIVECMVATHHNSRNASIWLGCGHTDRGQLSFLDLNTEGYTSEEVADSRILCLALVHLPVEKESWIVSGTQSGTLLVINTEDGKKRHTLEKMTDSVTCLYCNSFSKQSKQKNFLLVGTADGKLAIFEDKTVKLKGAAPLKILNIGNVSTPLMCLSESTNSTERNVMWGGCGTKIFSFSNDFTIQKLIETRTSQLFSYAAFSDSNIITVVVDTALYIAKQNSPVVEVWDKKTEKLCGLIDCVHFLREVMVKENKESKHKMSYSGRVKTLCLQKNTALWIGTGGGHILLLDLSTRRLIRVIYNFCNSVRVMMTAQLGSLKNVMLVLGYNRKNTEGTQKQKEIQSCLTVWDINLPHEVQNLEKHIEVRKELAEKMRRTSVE

N#Cc1cccc(-c2c[nH]c3ncnc(N4CCOCC4)c23)c1
bioavailability [1]: 3.5%
Tmax [2]: 0.5 h
Ratio [3]: 6
half-life [4]: 6.22 h
half-life [5]: 2.27 h
Cmax [6]: 181 ng/mL
Ratio [7]: 31
CLint scaled [8]: 131 mL/min/kg
bioavailability [9]: 0.6%
IC50 [10]: 15 nM
Ratio [11]: 12
IC50 [12]: 178 nM
bioavailability [13]: 41%
Ratio [14]: 31
fIC50 [15]: 8 nM
fIC50 [16]: 15 nM
fIC50 [17]: 11 nM
Activity [18]: Non-toxic
Vdss [19]: 0.92 L/kg
Vdss [20]: 1.06 L/kg
Papp A→B [21]: 27 ×10⁻⁶ cm/s
Activity [22]: Non-toxic
Activity [23]: Non-toxic
Vdss [24]: 1.83 L/kg
AUC [25]: 78 ng·h/mL
fCmax [26]: 380 nM
inhibition [27]: inactive
